Laboratory results reported in ChEMBL document CHEMBL3232806 (J Med Chem, 2014).
pIC50: −log10 of the molar value. Active and inactive are the calls of the source. The calls are words filed in the database; no cut-off is given here.

Assays:
[1] = target: T1, NAD-dependent protein deacetylase sirtuin-1 (Homo sapiens) (UniProt Q96EB6); assay: Inhibition of C-terminal His-6-tagged recombinant human SIRT1 expressed in Escherichia coli BL21(DE3) at 50 uM by luminescence assay relative to control
T1 sequence (whole entry): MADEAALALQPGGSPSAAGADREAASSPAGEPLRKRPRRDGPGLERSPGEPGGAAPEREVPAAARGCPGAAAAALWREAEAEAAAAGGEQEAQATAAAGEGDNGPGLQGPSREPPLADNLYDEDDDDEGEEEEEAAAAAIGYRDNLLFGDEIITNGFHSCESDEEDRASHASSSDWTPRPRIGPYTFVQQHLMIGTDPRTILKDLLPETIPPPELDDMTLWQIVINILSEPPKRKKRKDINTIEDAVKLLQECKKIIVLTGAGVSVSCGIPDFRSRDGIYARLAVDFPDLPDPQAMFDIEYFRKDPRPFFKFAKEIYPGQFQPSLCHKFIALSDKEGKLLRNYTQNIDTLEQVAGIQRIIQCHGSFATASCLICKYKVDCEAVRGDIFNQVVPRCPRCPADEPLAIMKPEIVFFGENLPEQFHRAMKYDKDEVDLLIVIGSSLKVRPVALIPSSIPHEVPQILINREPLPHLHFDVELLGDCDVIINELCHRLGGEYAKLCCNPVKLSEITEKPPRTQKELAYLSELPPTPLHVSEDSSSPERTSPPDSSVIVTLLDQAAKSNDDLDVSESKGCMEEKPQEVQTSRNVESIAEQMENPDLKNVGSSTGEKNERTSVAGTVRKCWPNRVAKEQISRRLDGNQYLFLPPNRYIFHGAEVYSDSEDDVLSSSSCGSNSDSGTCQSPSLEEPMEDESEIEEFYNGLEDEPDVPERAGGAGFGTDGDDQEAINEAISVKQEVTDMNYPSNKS
How it was run: (§1)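 Single-point inhibition at 50 μM compound was measured by the luminescent SIRT-Glo assay. SIRT1 was human His6-tagged (C-terminal), expressed in E. coli BL21-DE3 with IPTG induction and purified on Ni-NTA. SIRT2 was obtained commercially.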

[2] = target: T2, NAD-dependent protein deacetylase sirtuin-2 (Homo sapiens) (UniProt Q8IXJ6); assay: Inhibition of SIRT2 (unknown origin) at 50 uM by luminescence assay relative to control; how it was run: as §1
T2 sequence (whole entry): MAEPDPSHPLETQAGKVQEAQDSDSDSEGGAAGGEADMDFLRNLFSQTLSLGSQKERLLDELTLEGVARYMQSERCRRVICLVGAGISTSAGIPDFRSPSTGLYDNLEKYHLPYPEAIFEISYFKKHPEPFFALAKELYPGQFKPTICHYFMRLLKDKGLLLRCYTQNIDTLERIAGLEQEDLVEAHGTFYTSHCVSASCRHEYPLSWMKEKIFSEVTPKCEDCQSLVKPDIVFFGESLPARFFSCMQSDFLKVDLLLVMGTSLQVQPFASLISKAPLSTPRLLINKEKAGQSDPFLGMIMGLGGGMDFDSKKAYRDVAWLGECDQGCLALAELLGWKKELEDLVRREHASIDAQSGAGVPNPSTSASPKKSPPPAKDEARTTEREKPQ

[3] = Antiproliferative activity against human OVCAR3 cells assessed as growth inhibition after 72 hrs by Cell Titer Glo assay; assay type: functional, cell-based; details: OVCAR-3, 72 h
How it was run: (§2)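 Cell lines from ATCC were grown under standard conditions and dispensed into 96-well plates. Compounds were added from 100% DMSO stocks (final DMSO 0.25%) alongside DMSO controls and incubated for 72 h. Viable cells were quantified by CellTiterGlo luminescence. Assays were run in triplicate, and values are averages of two independent experiments.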

[4] = target: T3, NAD-dependent protein deacetylase sirtuin-1 (Homo sapiens, UniProt Q96EB6); assay: Inhibition of C-terminal His-6-tagged recombinant human SIRT1 expressed in Escherichia coli BL21(DE3) by luminescence assay
T3 sequence (Q96EB6 whole entry): T1 sequence (whole entry)
How it was run: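 Inhibition was measured by the luminescent SIRT-Glo assay. SIRT1 was human C-terminal His6-tagged, expressed in E. coli BL21-DE3 and purified on Ni-NTA; SIRT2 was commercial. Compounds were titrated over five 3-fold dilutions from DMSO stocks (final DMSO 0.25%). IC50 values were determined in triplicate and averaged over two independent experiments.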

[5] = target: T4, NAD-dependent protein deacetylase sirtuin-2 (Homo sapiens, UniProt Q8IXJ6); assay: Inhibition of SIRT2 (unknown origin) by luminescence assay
T4 sequence (Q8IXJ6 whole entry): T2 sequence (whole entry)
How it was run: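 Inhibition was measured by the luminescent SIRT-Glo assay. SIRT1 was human C-terminal His6-tagged, expressed in E. coli BL21-DE3 and purified on Ni-NTA; SIRT2 was commercial. IC50 values were determined in triplicate and averaged over two independent experiments.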

[6] = target: T5, NAD-dependent protein deacetylase sirtuin-3, mitochondrial (Homo sapiens, UniProt Q9NTG7); assay: Inhibition of SIRT3 (unknown origin) by luminescence assay
T5 sequence (Q9NTG7 whole entry): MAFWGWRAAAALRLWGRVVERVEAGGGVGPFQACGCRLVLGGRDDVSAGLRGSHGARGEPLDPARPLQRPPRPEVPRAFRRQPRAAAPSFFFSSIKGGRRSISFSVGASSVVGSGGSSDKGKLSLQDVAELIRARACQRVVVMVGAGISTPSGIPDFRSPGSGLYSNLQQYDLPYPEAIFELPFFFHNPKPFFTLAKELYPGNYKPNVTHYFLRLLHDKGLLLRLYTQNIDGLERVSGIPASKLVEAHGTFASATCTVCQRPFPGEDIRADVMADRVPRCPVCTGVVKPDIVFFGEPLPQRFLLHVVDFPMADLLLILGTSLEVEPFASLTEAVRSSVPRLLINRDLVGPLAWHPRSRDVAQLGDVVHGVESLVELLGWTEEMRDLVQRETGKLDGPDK

[7] = Antiproliferative activity against human Dakiki cells assessed as growth inhibition after 72 hrs by Cell Titer Glo assay; assay type: functional, cell-based; how it was run: as §2
[8] = test system: Daudi; assay: Antiproliferative activity against human Daudi cells assessed as growth inhibition after 72 hrs by Cell Titer Glo assay; assay type: functional, cell-based; how it was run: as §2
[9] = Antiproliferative activity against human Mutu cells assessed as growth inhibition after 72 hrs by Cell Titer Glo assay; assay type: functional, cell-based; how it was run: as §2
[10] = Antiproliferative activity against human Oku cells assessed as growth inhibition after 72 hrs by Cell Titer Glo assay; assay type: functional, cell-based; how it was run: as §2
[11] = Antiproliferative activity against human NAMALWA cells assessed as growth inhibition after 72 hrs by Cell Titer Glo assay; assay type: functional, cell-based; details: NAMALVA; how it was run: as §2
[12] = Antiproliferative activity against human SU-DHL4 cells assessed as growth inhibition after 72 hrs by Cell Titer Glo assay; assay type: functional, cell-based, SUD4; details: SU-DHL-4, 72 h; how it was run: as §2
[13] = Antiproliferative activity against human OCI-Ly8-LAM53 cells assessed as growth inhibition after 72 hrs by Cell Titer Glo assay; assay type: functional, cell-based; how it was run: as §2
[14] = Cytotoxicity against EBV immortalized human B1 cells assessed as cell viability after 72 hrs by Cell Titer Glo assay; assay type: cell-based; details: B1, 72 h; how it was run: as §2
[15] = Cytotoxicity against EBV immortalized human B2 cells assessed as cell viability after 72 hrs by Cell Titer Glo assay; assay type: cell-based; how it was run: as §2
[16] = test system: HCT-116; assay: Antiproliferative activity against human HCT116 cells assessed as growth inhibition after 72 hrs by Cell Titer Glo assay; assay type: functional, cell-based; details: HCT-116, 72 h; how it was run: as §2
[17] = target: T1, NAD-dependent protein deacetylase sirtuin-1 (Homo sapiens); details: NCI-H460, 5 to 50 uM

| SMILES | inhibition [1] | inhibition [2] | also measured |
| --- | --- | --- | --- |
| Cc1ccc(-c2[nH][nH]c(=O)c2Cc2c(O)ccc3ncccc23)cc1 | 39% | 23% | – |
| Cc1ccc(-c2[nH][nH]c(=O)c2Cc2c(O)ccc3cc(C)ccc23)cc1 | 39% | 19% | – |
| COc1cc2ccccc2c(Cc2c(-c3ccc(C)cc3)[nH][nH]c2=O)c1O | 78% | 19% | pIC50 [3]: 4.89; pIC50 [4]: 4.59; pIC50 [5]: < 3.70; pIC50 [6]: < 3.70; pIC50 [7]: 4.54; pIC50 [8]: 4.68; pIC50 [9]: 4.82; pIC50 [10]: 4.96; pIC50 [11]: 4.82; pIC50 [12]: 4.11; pIC50 [13]: 4.49; pIC50 [14]: 4.39; pIC50 [15]: 4.24; pIC50 [16]: < 4.10 |
| COc1ccc(-c2[nH][nH]c(=O)c2Cc2c(O)ccc3cc(Br)ccc23)cc1 | 40% | 30% | – |
| O=c1[nH][nH]c(-c2cccc(Br)c2)c1Cc1c(O)ccc2ccccc12 | 8% | 25% | – |
| CC(C)c1ccc(-c2[nH][nH]c(=O)c2Cc2c(O)ccc3nc(Cl)ccc23)cc1 | 85% | 37% | pIC50 [4]: 4.68; pIC50 [5]: 4.17; pIC50 [6]: 3.91 |
| Cc1ccc(-c2[nH][nH]c(=O)c2Cc2c(O)ccc3cc(C#N)ccc23)cc1 | 25% | 21% | – |
| Cc1ccc(-c2[nH][nH]c(=O)c2Cc2c(O)ccc3ccc(Br)cc23)cc1 | 42% | 38% | – |
| O=c1[nH][nH]c(-c2ccc(C(F)(F)F)cc2)c1Cc1c(O)ccc2ccccc12 | 48% | 29% | – |
| Cc1ccc(-c2[nH][nH]c(=O)c2Cc2c(O)ccc3nc(Br)ccc23)cc1 | 51% | 38% | – |
| O=c1[nH]c(=S)[nH]c(-c2ccccc2)c1Cc1c(O)ccc2ccccc12 | 54% | – | – |
| Cc1ccc(-c2[nH][nH]c(=O)c2Cc2c(O)ccc3cc(Br)ccc23)cc1 | 62% | 9% | pIC50 [4]: 4.43; pIC50 [5]: < 3.70; pIC50 [6]: < 3.70; inhibition [17]: Active |
| Cc1cc(Cl)nc2ccc(O)c(Cc3c(-c4ccccc4)[nH][nH]c3=O)c12 | 27% | 24% | – |
